Assay results published in ChEMBL document CHEMBL4477218 (J Med Chem, 2016).
Values after ≈ are worked out from the molar mass of the structure shown.

What was measured:
Assay type in all cases: functional
Staphylococcus aureus [1] = experiment: Antibacterial activity against TMP/methicillin-resistant Staphylococcus aureus harboring DHFR H30N mutant after 18 hrs by CLSI M100-S16 method
Method in brief: (§1)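 Broth microdilution per CLSI guideline in Isosensitest broth, final inoculum 5 x 10^5 CFU/mL, 18 h at 37 °C. Growth read at A600. MIC taken as the lowest inhibitor concentration visually inhibiting growth, confirmed colorimetrically with Presto Blue. Isosensitest broth with 10 µg/mL thymidine used to check off-target antibacterial activity. Mutant strains were selected on agar containing 6x MIC of an earlier propargyl-linked antifolate and sequenced.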

Staphylococcus aureus [2] = experiment: Antibacterial activity against TMP/methicillin-resistant Staphylococcus aureus ATCC 43300 after 18 hrs by CLSI M100-S16 method; conditions: ATCC 43300, 18 h; method in brief: as §1
Staphylococcus aureus [3] = experiment: Antibacterial activity against TMP/methicillin-resistant Staphylococcus aureus harboring DHFR H30N/F98Y double mutant after 18 hrs by CLSI M100-S16 method; method in brief: as §1
Staphylococcus aureus [4] = experiment: Antibacterial activity against TMP/methicillin-resistant Staphylococcus aureus harboring DHFR H149R mutant after 18 hrs by CLSI M100-S16 method; method in brief: as §1
Staphylococcus aureus [5] = experiment: Antibacterial activity against TMP/methicillin-resistant Staphylococcus aureus harboring DHFR F98Y mutant after 18 hrs by CLSI M100-S16 method; method in brief: as §1
Staphylococcus aureus [6] = experiment: Antibacterial activity against TMP/methicillin-resistant Staphylococcus aureus harboring DHFR F98Y/H149R double mutant after 18 hrs by CLSI M100-S16 method; method in brief: as §1

Row | Structure (SMILES) | MIC (Staphylococcus aureus [1]) | MIC (Staphylococcus aureus [2]) | MIC (Staphylococcus aureus [3]) | MIC (Staphylococcus aureus [4]) | MIC (Staphylococcus aureus [5]) | MIC (Staphylococcus aureus [6])
1 | CCc1nc(N)nc(N)c1C#CC(C)c1cc(OC)cc(-c2ccncc2)c1 (centres undefined) | 2.5 µg/mL (≈ 6.69 µM) | 0.0781 µg/mL (≈ 0.209 µM) | 20 µg/mL (≈ 53.6 µM) | 2.5 µg/mL (≈ 6.69 µM) | 2.5 µg/mL (≈ 6.69 µM) | 80 µg/mL (≈ 214 µM)
2 | CCc1nc(N)nc(N)c1C#CC(C)c1cc(-c2ccncc2)ccc1OC (centres undefined) | 2.5 µg/mL (≈ 6.69 µM) | 0.625 µg/mL (≈ 1.67 µM) | 20 µg/mL (≈ 53.6 µM) | 2.5 µg/mL (≈ 6.69 µM) | 2.5 µg/mL (≈ 6.69 µM) | 40 µg/mL (≈ 107 µM)
3 | CCc1nc(N)nc(N)c1C#CCc1cc(-c2ccc(C(=O)O)cc2)ccc1OC | 0.156 µg/mL (≈ 0.388 µM) | 0.0195 µg/mL (≈ 0.0485 µM) | 6.25 µg/mL (≈ 15.5 µM) | 0.156 µg/mL (≈ 0.389 µM) | 0.156 µg/mL (≈ 0.388 µM) | > 50 µg/mL
4 | CCc1nc(N)nc(N)c1C#C[C@H](C)c1cc(OC)cc(-c2ccc(C(=O)O)cc2)c1 |  | 0.0098 µg/mL (≈ 0.0235 µM) |  | 0.0391 µg/mL (≈ 0.0939 µM) | 0.0781 µg/mL (≈ 0.188 µM) | 2.5 µg/mL (≈ 6 µM)
5 | CCc1nc(N)nc(N)c1C#C[C@@H](C)c1cc(OC)cc(-c2ccc(C(=O)O)cc2)c1 | 0.0781 µg/mL (≈ 0.188 µM) | 0.0098 µg/mL (≈ 0.0235 µM) | 1.25 µg/mL (≈ 3 µM) | 0.0781 µg/mL (≈ 0.188 µM) |  | 1.25 µg/mL (≈ 3 µM)
6 | CCc1nc(N)nc(N)c1C#CCc1cc(OC)cc(-c2ccc(C(=O)O)cc2)c1 | 0.156 µg/mL (≈ 0.388 µM) | 0.0195 µg/mL (≈ 0.0485 µM) | 5 µg/mL (≈ 12.4 µM) | 0.156 µg/mL (≈ 0.388 µM) | 0.156 µg/mL (≈ 0.388 µM) | 10 µg/mL (≈ 24.8 µM)
7 | CCc1nc(N)nc(N)c1C#C[C@H](C)c1cc(-c2ccc(C(=O)O)cc2)ccc1OC | 0.156 µg/mL (≈ 0.375 µM) | 0.0391 µg/mL (≈ 0.0939 µM) | > 40 µg/mL | 0.0781 µg/mL (≈ 0.188 µM) | 0.156 µg/mL (≈ 0.375 µM) | > 40 µg/mL
8 | CCc1nc(N)nc(N)c1C#C[C@H](C)c1cc2c(c(-c3ccncc3)c1)OCO2 | 2.5 µg/mL (≈ 6.45 µM) | 0.0195 µg/mL (≈ 0.0503 µM) | 20 µg/mL (≈ 51.6 µM) | 2.5 µg/mL (≈ 6.45 µM) | 1.25 µg/mL (≈ 3.23 µM) | 20 µg/mL (≈ 51.6 µM)
9 | CCc1nc(N)nc(N)c1C#C[C@H](C)c1cc(OC)cc(-c2ccncc2)c1 | 0.625 µg/mL (≈ 1.67 µM) | 0.0391 µg/mL (≈ 0.105 µM) | 40 µg/mL (≈ 107 µM) | 0.625 µg/mL (≈ 1.67 µM) | 0.625 µg/mL (≈ 1.67 µM) | 20 µg/mL (≈ 53.6 µM)
10 | CCc1nc(N)nc(N)c1C#CC(C)c1cc2c(c(-c3ccncc3)c1)OCO2 (centres undefined) | 5 µg/mL (≈ 12.9 µM) | 0.0781 µg/mL (≈ 0.202 µM) | 40 µg/mL (≈ 103 µM) | 5 µg/mL (≈ 12.9 µM) | 1.25 µg/mL (≈ 3.23 µM) | 40 µg/mL (≈ 103 µM)
11 | CCc1nc(N)nc(N)c1C#CCc1cc(OC)c(OC)c(-c2ccncc2)c1 | 0.625 µg/mL (≈ 1.6 µM) | 0.0195 µg/mL (≈ 0.0501 µM) | 20 µg/mL (≈ 51.4 µM) | 0.625 µg/mL (≈ 1.6 µM) | 0.625 µg/mL (≈ 1.6 µM) | 40 µg/mL (≈ 103 µM)
12 | CCc1nc(N)nc(N)c1C#C[C@@H](C)c1cc(-c2ccncc2)ccc1OC | 0.625 µg/mL (≈ 1.67 µM) | 0.0195 µg/mL (≈ 0.0522 µM) | 10 µg/mL (≈ 26.8 µM) | 1.25 µg/mL (≈ 3.35 µM) | 1.25 µg/mL (≈ 3.35 µM) | 20 µg/mL (≈ 53.6 µM)
